According to the array DNA melting data of Ke et al. (doi:10.1101/2024.01.08.574731):

Columns and labels:
[1] = melting temperature; fluorescence melt of hairpins on a sequencing array, two-state fit, raised by 9.35 °C to match UV melts; conditions: sodium 0.088 M
Outline: (§1)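 Two-state fits, bootstrapped, provided melting temperature and folding enthalpy from Cy3 fluorescence normalised to pre-quench Cy3 and to control constructs. Library hairpins with annealed Cy3 and quencher oligos were imaged on a sequenced MiSeq flow cell in 50 mM Na-HEPES pH 8.0, 25 mM NaCl, at 2.5 °C intervals up to 60 °C. Four replicates were combined with inverse-variance weighting. A 9.35 °C upward shift was applied to fitted temperatures to match UV melts.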

[2] = folding enthalpy; higher = less favourable; fluorescence melt of hairpins on a sequencing array, two-state fit; conditions: sodium 0.088 M
Outline: as §1

| Sequence | Tm [1] | folding enthalpy [2] |
| --- | --- | --- |
| GTGAGCTCGAAAGAGCAC (((..(((....)))))) | 65 °C | -9.96 kcal/mol |
| GTGAGGCCGAAAGGCCAC (((..(((....)))))) | 50.3 °C | -11.7 kcal/mol |
| GTGAGGGGAAACCCTCAC (((((((....))))))) | 67.7 °C | -33.4 kcal/mol |
| GTGAGGGGAAACCCTCGC (.(((((....))))).) | 53.5 °C | -34 kcal/mol |
| GTGAGGGGAAACCTTCGC (.((.((....)).)).) | 33.6 °C | -21.5 kcal/mol |
| GTGAGTGGAAACACTTAC ((.((((....)))).)) | 44.8 °C | -28.8 kcal/mol |
| GTGAGTGGAAACATTCAC ((((.((....)).)))) | 43.9 °C | -33.9 kcal/mol |
| GTGAGTGGAAACGTTCAC ((((..(....)..)))) | 28.4 °C | -11.2 kcal/mol |
| GTGATAGGAAACTACCAC (((.(((....))).))) | 33.5 °C | -27.3 kcal/mol |
| GTGATATCGAAAGATCAC (((..(((....)))))) | 37.1 °C | -27.8 kcal/mol |
| GTGATCCGAAAGGAGCAC (((.(((....))).))) | 66.4 °C | -41.5 kcal/mol |
| GTGATCGAAAGATATCAC ((((((....)))..))) | 34.5 °C | -18 kcal/mol |
| GTGATCGAAAGATGCCAC ((((((....)))..))) | 24.4 °C | -11.5 kcal/mol |
| GTGATCGAAAGATTTCAC ((((((....)))..))) | 27.6 °C | -14.3 kcal/mol |
| GTGATCGGAAACGACCAC (((.(((....))).))) | 47.6 °C | -42 kcal/mol |
| GTGATCGGAAACGATCGC (.(((((....))))).) | 57.6 °C | -36.4 kcal/mol |
| GTGATGGAAACATCAC ((((((....)))))) | 56.7 °C | -41.8 kcal/mol |
| GTGATGGCGAAAGCCCAC (((..(((....)))))) | 41.2 °C | -14.6 kcal/mol |
| GTGATGGGAAACCATCAC (((((((....))))))) | 64.6 °C | -43.8 kcal/mol |
| GTGATGGGAAACTGTCAC ((((..(....)..)))) | 39.1 °C | -32.5 kcal/mol |
| GTGATTGCGAAAGCACAC (((..(((....)))))) | 38.1 °C | -14.4 kcal/mol |
| GTGCAACGAAAGTTACAC (((.(((....))).))) | 44.9 °C | -22.6 kcal/mol |
| GTGCAAGAAATTGCAC ((((((....)))))) | 56.6 °C | -36.2 kcal/mol |

| Sequence | Tm [1] | folding enthalpy [2] |
| --- | --- | --- |
| GTGCAAGCGAAAGCTCAC (((..(((....)))))) | 42.9 °C | -13.4 kcal/mol |
| GTGCAAGGAAACTCGCAC ((((.((....)).)))) | 45.1 °C | -31.7 kcal/mol |
| GTGCAAGGAAACTTGTGC (..((((....))))..) | 37.4 °C | -22.4 kcal/mol |
| GTGCACCGAAAGGTCCAC (((.(((....))).))) | 45.2 °C | -27.3 kcal/mol |
| GTGCACGAAAGTGCCCAC ((((((....)))..))) | 40.7 °C | -7.58 kcal/mol |
| GTGCACGAAAGTGCGCAC ((((((....)))..))) | 58 °C | -10.5 kcal/mol |
| GTGCACGAAAGTGCTCAC ((((((....)))..))) | 43.3 °C | -7.03 kcal/mol |
| GTGCAGAAATGCAC (((((....))))) | 57.1 °C | -25.6 kcal/mol |
| GTGCAGCCGAAAGGCCAC (((..(((....)))))) | 49.1 °C | -12.7 kcal/mol |
| GTGCAGCGAAAGCTACAC (((.(((....))).))) | 54.1 °C | -31 kcal/mol |
| GTGCAGGGAAACCTGCGC (.(((((....))))).) | 58.9 °C | -26.2 kcal/mol |
| GTGCATCGAAAGATCAC (((.(((....)))))) | 46.8 °C | -24.2 kcal/mol |
| GTGCATGAAAATGCAC ((((((....)))))) | 67 °C | -31.6 kcal/mol |
| GTGCATTCGAAAGAACAC (((..(((....)))))) | 23.8 °C | -7.63 kcal/mol |
| GTGCCAGAAATGGCAC ((((((....)))))) | 67.8 °C | -36.7 kcal/mol |
| GTGCCAGGAAACTAGCAC ((((.((....)).)))) | 43.2 °C | -28.2 kcal/mol |
| GTGCCCGAAAGGGATCAC ((((((....)))..))) | 40.3 °C | -13.2 kcal/mol |
| GTGCCCGAAAGGGCTCAC ((((((....)))..))) | 45.5 °C | -7.4 kcal/mol |
| GTGCCCGAAAGGGGGCAC ((((((....)))..))) | 69.1 °C | -22.2 kcal/mol |
| GTGCCCGAAAGGGTCAC ((((((....))).))) | 55 °C | -18.1 kcal/mol |
| GTGCCCGAAAGGGTGCAC ((((((....)))..))) | 55.3 °C | -14.6 kcal/mol |
| GTGCCCGGAAACGGGTAC ((.((((....)))).)) | 62.9 °C | -30 kcal/mol |
| GTGCCCGGAAACGGGTGC (..((((....))))..) | 53.9 °C | -21.9 kcal/mol |

| Sequence | Tm [1] | folding enthalpy [2] |
| --- | --- | --- |
| GTGCCCTCGAAAGAGCAC (((..(((....)))))) | 43 °C | -18.8 kcal/mol |
| GTGCCGACGAAAGTCCAC (((..(((....)))))) | 53.8 °C | -8.42 kcal/mol |
| GTGCCGCGAAAGCGTCAC (((.(((....))).))) | 61.7 °C | -29.1 kcal/mol |
| GTGCCTGCGAAAGCACAC (((..(((....)))))) | 55 °C | -7.25 kcal/mol |
| GTGCCTGGAAACAGACAC (((.(((....))).))) | 46.9 °C | -28.6 kcal/mol |
| GTGCCTGGAAACAGGTGC (..((((....))))..) | 48.9 °C | -23.2 kcal/mol |
| GTGCGAGGAAACCCACAC (((.(.(....).).))) | 24.6 °C | -10.4 kcal/mol |
| GTGCGAGGAAACTTGCAC ((((.((....)).)))) | 53.7 °C | -54 kcal/mol |
| GTGCGCACGAAAGTGCAC (((..(((....)))))) | 64 °C | -11.4 kcal/mol |
| GTGCGCCGAAAGGCACAC (((.(((....))).))) | 63.7 °C | -29 kcal/mol |
| GTGCGCGAAAGCGATCAC ((((((....)))..))) | 41 °C | -13.4 kcal/mol |
| GTGCGCGAAAGCGCCCAC ((((((....)))..))) | 43.3 °C | -6.88 kcal/mol |
| GTGCGCGAAAGCGTCAC ((((((....))).))) | 58.6 °C | -21 kcal/mol |
| GTGCGCGAAAGCGTCCAC ((((((....)))..))) | 36.4 °C | -9.9 kcal/mol |
| GTGCGCGGAAACGCGTGC (..((((....))))..) | 57 °C | -16.7 kcal/mol |
| GTGCGGGGAAACCTGCAC ((((.((....)).)))) | 58.7 °C | -29.3 kcal/mol |
| GTGCGGGGAAACTCGCGC (.(((.(....).))).) | 53.5 °C | -24 kcal/mol |
| GTGCTACGAAAGTAACAC (((.(((....))).))) | 46.7 °C | -32.7 kcal/mol |
| GTGCTACGAAAGTACAC (((.(((....)))))) | 45.3 °C | -25.5 kcal/mol |
| GTGCTCCGAAAGGAACAC (((.(((....))).))) | 52.2 °C | -46.5 kcal/mol |
| GTGCTCGAAAGAGGACAC ((((((....)))..))) | 49.8 °C | -15.6 kcal/mol |
| GTGCTCGAAAGAGGTCAC ((((((....)))..))) | 35.5 °C | -15.8 kcal/mol |
